{"source": "ChEMBL document CHEMBL5032510", "about": "“Identification of Novel Fused Heteroaromatics-Based MALT1 Inhibitors by High-Throughput Screening to Treat B Cell Lymphoma” (J Med Chem, 2021)", "key": {"[1]": {"assay": "AUC (0 to t) in CD-1 mouse at 1 mg/kg, iv by LC-MS/MS analysis", "format": "ADME, organism-based", "design": "dose 1 mg/kg", "settings": "in vivo", "outline": "(§1)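 Compound formulated in 5% DMSO + 5% Tween-80 in 90% saline and given to male ICR (CD-1) mice (n = 9) at 10 mg/kg po, 1 mg/kg ip or 1 mg/kg iv. Blood was drawn via the jugular vein at set time points and held on ice. Plasma was separated by centrifugation and stored at −80 °C before PK parameters were derived.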"}, "OCI-Ly1": {"test_system": "OCI-Ly1", "assay": "Induction of apoptosis in human OCI-Ly1 cells assessed as dead cells at 2 uM measured after 24 hrs by Annexin V-FITC/ Propidium iodide staining based flow cytometry (reference value: 0.365%)", "format": "functional"}, "[2]": {"assay": "Half life in CD-1 mouse at 10 mg/kg, po by LC-MS/MS analysis", "format": "ADME, organism-based", "settings": "in vivo", "outline": "as §1"}, "TMD8 [3]": {"test_system": "TMD8", "assay": "Antitumor activity against human TMD8 cells xenografted in NCG mouse assessed as tumor growth inhibition at 30 mg/kg/day, ip measured every 2 days for 13 days by caliper method relative to control", "format": "functional", "settings": "312 h, time 13 day, read-out: TGI"}, "TMD8 [4]": {"test_system": "TMD8", "assay": "Induction of apoptosis in human TMD8 cells assessed as viable cells at 10 uM measured after 24 hrs by Annexin V-FITC/ Propidium iodide staining based flow cytometry (reference value: 90.8%)", "format": "functional", "settings": "read-out: Activity"}, "[5]": {"target": "T1, Mucosa-associated lymphoid tissue lymphoma translocation protein 1 (Homo sapiens) (UniProt Q9UDY8)", "T1 sequence (whole entry)": "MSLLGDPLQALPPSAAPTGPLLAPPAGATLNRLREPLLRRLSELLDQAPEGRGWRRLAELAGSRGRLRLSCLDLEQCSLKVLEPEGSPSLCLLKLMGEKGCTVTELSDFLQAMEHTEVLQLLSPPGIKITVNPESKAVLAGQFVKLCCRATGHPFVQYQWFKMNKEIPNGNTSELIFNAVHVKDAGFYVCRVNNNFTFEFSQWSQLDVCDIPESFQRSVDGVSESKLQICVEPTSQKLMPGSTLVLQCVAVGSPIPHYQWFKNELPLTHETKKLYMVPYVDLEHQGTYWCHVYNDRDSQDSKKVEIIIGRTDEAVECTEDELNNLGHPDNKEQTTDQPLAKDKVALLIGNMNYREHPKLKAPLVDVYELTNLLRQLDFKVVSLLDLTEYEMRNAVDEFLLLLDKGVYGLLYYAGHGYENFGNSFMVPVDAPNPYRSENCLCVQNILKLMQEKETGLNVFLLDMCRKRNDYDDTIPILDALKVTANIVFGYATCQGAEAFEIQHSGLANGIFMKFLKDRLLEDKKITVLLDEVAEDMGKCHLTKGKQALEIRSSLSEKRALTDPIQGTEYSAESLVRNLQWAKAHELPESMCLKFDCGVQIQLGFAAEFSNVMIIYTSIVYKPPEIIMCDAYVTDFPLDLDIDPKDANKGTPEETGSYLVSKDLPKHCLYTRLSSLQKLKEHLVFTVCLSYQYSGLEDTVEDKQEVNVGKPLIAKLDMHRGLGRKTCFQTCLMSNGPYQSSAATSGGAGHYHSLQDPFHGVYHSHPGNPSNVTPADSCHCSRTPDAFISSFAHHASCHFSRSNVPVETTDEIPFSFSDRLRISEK", "assay": "Inhibition of MALT1 in human HBL1 cells assessed as decrease in RelB substrate cleavage at 8 uM preincubated for 30 mins followed by proteosome inhibitor MG-132 addition and measured after 2 hrs by Western blot analysis", "format": "cell-based", "settings": "time 2.5 hrs", "outline": "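Cells were grown in RPMI with 10% FBS, 2 mM glutamine and 10 mM HEPES at 37 °C, 5% CO₂. Pretreated 30 min with compound (4 and 8 μM), then 10 μM MG-132 for 2 h. 20−75 μg total protein run on SDS-PAGE, blotted to PVDF, probed for RelB, detected by HRP chemiluminescence. β-actin was the loading control.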"}, "TMD8 [6]": {"test_system": "TMD8", "assay": "Induction of apoptosis in human TMD8 cells assessed as viable cells at 5 uM measured after 24 hrs by Annexin V-FITC/ Propidium iodide staining based flow cytometry (reference value: 90.8%)", "format": "functional", "settings": "read-out: Activity"}}, "note": "The source made the active and inactive calls. The calls are words filed in the database; no cut-off is given here."}
{"smiles": "COc1ccc(OC)c(NC(=O)c2sc(=S)n(-c3ccc(C(F)(F)F)cc3)c2NC(=O)CCl)c1", "values": [{"measurement": "AUC(0-t)", "setting": "[1]", "result": 1010, "unit": "ng·h/mL"}, {"measurement": "Activity", "setting": "OCI-Ly1", "result": 0.011, "unit": "%"}, {"measurement": "half-life", "setting": "[2]", "result": 2.83, "unit": "h"}, {"measurement": "inhibition in vivo at 30 mg/kg/day", "setting": "TMD8 [3]", "result": 31, "unit": "%"}, {"measurement": "viability at 10 µM", "setting": "TMD8 [4]", "result": 3.65, "unit": "%"}, {"measurement": "inhibition", "setting": "[5]", "result": "Active"}, {"measurement": "viability at 5 µM", "setting": "TMD8 [6]", "result": 14.8, "unit": "%"}]}
